Test [1] deals with Pseudomonas aeruginosa. As to the kind of experiment: Potentiation of minocycline-induced antibacterial activity against MDR/XDR Pseudomonas aeruginosa isolate 100036 harboring GyrA T83I mutant assessed as fold reduction in minocycline MIC at 7.5 uM incubated for 18 hrs by broth microdilution method. The class given is functional.
For test [2], the system named is Pseudomonas aeruginosa. Description: Potentiation of minocycline-induced antimicrobial activity against MDR/XDR Pseudomonas aeruginosa isolate PA259-96918 harboring GyrA Thr83Ile mutant assessed as minocycline MIC50 incubated for 18 hrs by broth microdilution method (reference value: 16 microg/ml). In kind it is functional. The settings on record: isolate PA259-96918, 18 h. Background: Broth dilution looks for growth in wells or tubes with falling amounts of substance.

The subject of test [3] is Pseudomonas aeruginosa. As to the kind of experiment: Disruption of electrical component of PMF with transmembrane chemical component increment in Pseudomonas aeruginosa PAO1 membrane assessed as increase in tetracycline uptake measured every 1 min for 30 mins by fluorescence based assay. The class given is organism-based. Conditions: Bacterial membrane. An outline of the steps: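 P. aeruginosa PAO1 was grown to OD600 0.6, washed and resuspended in 10 mM HEPES pH 7.2, then treated with varying compound concentrations plus […] tetracycline. Fluorescence (ex 405/em 535 nm) was read each minute for 30 min at room temperature. Triplicates, averaged.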

Test [4] has as its system Pseudomonas aeruginosa. Description: Potentiation of rifampicin-induced antimicrobial activity against MDR/XDR Pseudomonas aeruginosa isolate PA262-101856 harboring GyrA Thr83Ile mutant assessed as rifampicin MIC50 incubated for 18 hrs by broth microdilution method (reference value: 8 microg/ml). The class given is functional. The settings on record: isolate PA262-101856, 18 h.

The subject of test [5] is Pseudomonas aeruginosa. As to the kind of experiment: Potentiation of minocycline-induced antibacterial activity against MDR/XDR Pseudomonas aeruginosa isolate PA260-97103 harboring GyrA T83I mutant assessed as fold reduction in minocycline MIC at 7.5 uM incubated for 18 hrs by broth microdilution method. In kind it is functional.
The test system of test [6] is Pseudomonas aeruginosa. As to the kind of experiment: Potentiation of minocycline-induced antimicrobial activity against MDR/XDR Pseudomonas aeruginosa isolate PA260-97103 harboring GyrA Thr83Ile mutant assessed as minocycline MIC80 incubated for 18 hrs by broth microdilution method (reference value: 32 microg/ml). In kind it is functional. Conditions: isolate PA260-97103, 18 h.

The test system of test [7] is Acinetobacter baumannii. As to the kind of experiment: Potentiation of rifampicin-induced antibacterial activity against multidrug-resistant Acinetobacter baumannii AB031 assessed as fold reduction in rifampicin MIC at 7.5 uM incubated for 18 hrs by broth dilution method. The class given is functional. The procedure, abridged:
(§1)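 CLSI broth microdilution. Overnight cultures were set to 0.5 McFarland in saline, diluted 1:50 in Mueller-Hinton broth to a final 5 × 10^5 CFU/mL, and incubated 18 h at 37 °C against 2-fold antibiotic dilutions. A fixed adjuvant level was present throughout. MIC = lowest concentration with no visible turbidity, confirmed at 590 nm. Potentiation = fold drop in antibiotic MIC versus antibiotic alone.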

Test [8] deals with Acinetobacter baumannii. As to the kind of experiment: Synergistic antibacterial activity against multidrug-resistant Acinetobacter baumannii AB030 assessed as fractional inhibitory concentration index in presence of minocycline incubated for 18 hrs by broth dilution method. The class given is functional.
The test system of test [9] is Acinetobacter baumannii. As to the kind of experiment: Antimicrobial activity against multidrug-resistant Acinetobacter baumannii AB031 incubated for 18 hrs by broth dilution method. In kind it is functional. The settings on record: AB031, 18 h. An outline of the steps:
(§2)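 Broth microdilution per CLSI: overnight cultures set to 0.5 McFarland in saline, diluted 1:50 in Mueller-Hinton broth to a final 5 × 10^5 CFU/mL, added to 2-fold serial dilutions, incubated 18 h at 37 °C; MIC is the lowest concentration without visible turbidity, confirmed at 590 nm.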

Test [10] deals with Pseudomonas aeruginosa. As to the kind of experiment: Potentiation of ciprofloxacin-induced antibacterial activity against MDR/XDR Pseudomonas aeruginosa isolate PA262-101856 harboring GyrA T83I mutant assessed as fold reduction in ciprofloxacin MIC at 9 uM incubated for 18 hrs by broth microdilution method. In kind it is functional.
Test [11] concerns Pseudomonas aeruginosa. As to the kind of experiment: Potentiation of moxifloxacin-induced antibacterial activity against wild type Pseudomonas aeruginosa PAO1 assessed as fold reduction in moxifloxacin MIC at 9 uM incubated for 18 hrs by broth microdilution method. The class given is functional. The procedure, abridged:
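Antibiotic MIC determined by CLSI broth microdilution (MHB, 5 × 10^5 CFU/mL, 18 h, 37 °C), once alone and once with a fixed concentration of the adjuvant. Potentiation is the ratio of the antibiotic MIC alone to its MIC in the presence of the adjuvant.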

The next test has as its system Escherichia coli. As to the kind of experiment: Antimicrobial activity against Escherichia coli 107115 incubated for 18 hrs by broth dilution method. In kind it is functional. Conditions: Escherichia coli, 107115, 18 h. An outline of the steps:
as §2

For test [12], the system named is Pseudomonas aeruginosa. As to the kind of experiment: Antimicrobial activity against XDR Pseudomonas aeruginosa PA264 infected in Galleria mellonella larvae assessed as survival rate at 100 mg/kg administered 2 hrs post-inoculation measured after 18 hrs relative to control. In kind it is functional. An outline of the steps: (§3)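 G. mellonella larvae were injected with ~5 CFU of P. aeruginosa PA264 (10 µL of 5 × 10^2 CFU/mL in PBS) and held 2 h at 37 °C. A single 10 µL injection followed: monotherapy or rifampicin + compound (25+25, 50+50 or 75+75 mg/kg), with PBS as control. Larvae kept at 37 °C were scored every 6 h to 24 h; dead = no response to touch. n = 30 (two runs of 15); Kaplan-Meier.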

Test [13] concerns Klebsiella pneumoniae. As to the kind of experiment: Antimicrobial activity against Klebsiella pneumoniae 113250 incubated for 18 hrs by broth dilution method. The class given is functional. The settings on record: Klebsiella pneumoniae, 113250, 18 h. The procedure, abridged: (§4)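 CLSI broth microdilution. Overnight cultures were adjusted to 0.5 McFarland in saline, diluted 1:50 in Mueller-Hinton broth, and inoculated at a final 5 × 10^5 CFU/mL. Compounds were tested as 2-fold serial dilutions and incubated 18 h at 37 °C. MIC was the lowest concentration with no visible turbidity, confirmed by absorbance at 590 nm.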

For test [14], the system named is Acinetobacter baumannii. As to the kind of experiment: Potentiation of minocycline-induced antibacterial activity against […] Acinetobacter baumannii ATCC 17978 assessed as fold reduction in minocycline MIC at 4.1 uM incubated for 18 hrs by broth dilution method. In kind it is functional. The procedure, abridged:
as §1

The subject of test [15] is Pseudomonas aeruginosa. Description: Antimicrobial activity against XDR Pseudomonas aeruginosa isolate PA264 infected in Galleria mellonella larvae assessed as survival rate at 25 mg/kg co-administered with 25 mg/kg rifampicin at 2 hrs post-inoculation measured after 18 hrs relative to control. In kind it is functional. The procedure, abridged:
as §3

Test [16] relates to Klebsiella pneumoniae. Description: Antimicrobial activity against Klebsiella pneumoniae 113254 incubated for 18 hrs by broth dilution method. The class given is functional. Conditions: Klebsiella pneumoniae, 113254, 18 h. An outline of the steps: as §4
In test [17] the test system is Klebsiella pneumoniae. Description: Synergistic antibacterial activity against Klebsiella pneumoniae 113254 assessed as fractional inhibitory concentration index in presence of minocycline incubated for 18 hrs by broth dilution method. The class given is functional. The procedure, abridged: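 Checkerboard titration of the adjuvant against the antibiotic, run under the CLSI microdilution conditions (MHB, 5 × 10^5 CFU/mL, 18 h, 37 °C). Each agent's FIC is its MIC in combination divided by its MIC alone; FICI is the sum of the two FICs. FICI ≤0.5 was read as synergy, >0.5–4.0 as no interaction, and >4.0 as antagonism.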

Where only a bound is given, the exact number is not on record here.

As to `COc1c(N2C[C@@H]3CCCN(CCCCCCCCCCCCO[C@@H]4[C@@H](O)[C@H](N)C[C@H](N)[C@H]4O[C@H]4O[C@H](CN)[C@@H](O)C[C@H]4N)[C@@H]3C2)c(F)cc2c(=O)c(C(=O)O)cn(C3CC3)c12.Cl.Cl.Cl.Cl.Cl`, the “fold change (FC)” value came out at 32 with Pseudomonas aeruginosa [1], 32 in the test on Pseudomonas aeruginosa [5] and 64 in the test with Acinetobacter baumannii [7]. Also, the MIC50 – broadly, an inhibitory concentration at the 50% level, which refers to growth in some studies and to a panel of isolates in others – with Pseudomonas aeruginosa [2] is 0.5 µg/mL; in the test with Pseudomonas aeruginosa [4], 0.06 µg/mL. Further, the Activity result with Pseudomonas aeruginosa [3] is “Dose-dependent effect”. Moreover, in the test with Pseudomonas aeruginosa [6], the MIC80 (usually the lowest concentration that inhibits either 80% of growth or 80% of the strains tested, depending on the study) is 1 µg/mL. In addition, in the test on Acinetobacter baumannii [8], the “fractional inhibitory concentration index (FICI)” value is >1. Also, the MIC (as a rule, the least concentration at which growth counts as inhibited) against Acinetobacter baumannii [9] is 128 µg/mL.
For `Cl.Cl.Cl.Cl.Cl.Cl.NC[C@H]1O[C@H](O[C@H]2[C@H](OCCCCCCCCCCN3CCN(Cc4cccc5ccccc45)CC3)[C@@H](O)[C@H](N)C[C@@H]2N)[C@H](N)C[C@@H]1O`, the figures for the “fold change (FC)” value with Pseudomonas aeruginosa [10] and with Pseudomonas aeruginosa [11] were 8 and 32, respectively.
Consider `Cl.Cl.Cl.Cl.Cl.NC[C@H]1O[C@H](O[C@H]2[C@H](OCCCCCCCCCCCCN3CCN(c4cc5c(cc4F)c(=O)c(C(=O)O)cn5C4CC4)CC3)[C@@H](O)[C@H](N)C[C@@H]2N)[C@H](N)C[C@@H]1O`, for which the MIC against Escherichia coli turned out to be 32 µg/mL; in the test on Klebsiella pneumoniae [13], 128 µg/mL; against Klebsiella pneumoniae [16], 128 µg/mL. The survival at 100 mg/kg in the test with Pseudomonas aeruginosa [12] stood at 0%. Besides, in the test on Acinetobacter baumannii [14], the “fold change (FC)” value worked out at 2. The survival at 25 mg/kg in the test with Pseudomonas aeruginosa [15] amounted to 33%. Also, the “fractional inhibitory concentration index (FICI)” value in the test with Klebsiella pneumoniae [17] is recorded as 0.504.
